Test system: Fibroblast
Assay: Multiplex assay against human fibroblast
Assay type: toxicity, cell-based
Summary of the method: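 Compound was added to live cells that had been stained at seeding with Hoechst33342, BioTracker Green Microtubule Cytoskeleton Dye, MitoTracker Red and Annexin V Alexa Fluor 680, and imaging followed on a CQ1 microscope at 37°C and 5% CO2. CellPathfinder machine-learning gating divided cells into Hoechst high-intensity objects or normal cells, normal cells into healthy, pyknosed or fragmented nuclei, and pyknosed cells into mitotic or apoptotic. Tubulin, mitochondrial-mass and membrane-permeability phenotypes are per cents of healthy-nucleus cells.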

[1] = 12 h, 1 µM, compound concentration 1 uM, replicate 1
[2] = 12 h, 1 µM, compound concentration 1 uM, replicate 2
[3] = 12 h, 10 µM, compound concentration 10 uM, replicate 1
[4] = 12 h, 10 µM, compound concentration 10 uM, replicate 2
[5] = 24 h, 1 µM, compound concentration 1 uM, replicate 1
[6] = 24 h, 1 µM, compound concentration 1 uM, replicate 2
[7] = 24 h, 10 µM, compound concentration 10 uM, replicate 1
[8] = 24 h, 10 µM, compound concentration 10 uM, replicate 2
[9] = 48 h, 1 µM, compound concentration 1 uM, replicate 1
[10] = 48 h, 1 µM, compound concentration 1 uM, replicate 2
[11] = 48 h, 10 µM, compound concentration 10 uM, replicate 1
[12] = 48 h, 10 µM, compound concentration 10 uM, replicate 2

Compound: C=C1/C(=C\C=C2/CCC[C@]3(C)[C@@H]([C@H](C)/C=C/[C@H](C)C(C)C)CC[C@@H]23)C[C@@H](O)C[C@@H]1O [DOXERCALCIFEROL]
- Population Apoptotic (%) [1]: 63%
- Population Fragmented Nuclei (%) [1]: 23%
- Population Healthy Nuclei (%) [1]: 33%
- Population Hoechst High Intensity Objects (%) [1]: 10%
- Population Membrane Permeable-Phenotype (%) [1]: 10%
- Population Mitochondria Different-Phenotype (%) [1]: 0%
- Population Mitotic Cells (%) [1]: 36%
- Population Normal (%) [1]: 89%
- Population Pyknosed Nuclei (%) [1]: 42%
- Population Tubulin-Different-Phenotype (%) [1]: 14%
- Total Cell Count [1]: 94
- Population Apoptotic (%) [2]: 40%
- Population Fragmented Nuclei (%) [2]: 1%
- Population Healthy Nuclei (%) [2]: 90%
- Population Hoechst High Intensity Objects (%) [2]: 1%
- Population Membrane Permeable-Phenotype (%) [2]: 5%
- Population Mitochondria Different-Phenotype (%) [2]: 14%
- Population Mitotic Cells (%) [2]: 60%
- Population Normal (%) [2]: 98%
- Population Pyknosed Nuclei (%) [2]: 8%
- Population Tubulin-Different-Phenotype (%) [2]: 9%
- Total Cell Count [2]: 111
- Population Apoptotic (%) [3]: 30%
- Population Fragmented Nuclei (%) [3]: 72%
- Population Healthy Nuclei (%) [3]: 21%
- Population Hoechst High Intensity Objects (%) [3]: 11%
- Population Membrane Permeable-Phenotype (%) [3]: 4%
- Population Mitochondria Different-Phenotype (%) [3]: 15%
- Population Mitotic Cells (%) [3]: 69%
- Population Normal (%) [3]: 88%
- Population Pyknosed Nuclei (%) [3]: 5%
- Population Tubulin-Different-Phenotype (%) [3]: 28%
- Total Cell Count [3]: 247
- Population Apoptotic (%) [4]: 0%
- Population Fragmented Nuclei (%) [4]: 27%
- Population Healthy Nuclei (%) [4]: 67%
- Population Hoechst High Intensity Objects (%) [4]: 6%
- Population Membrane Permeable-Phenotype (%) [4]: 2%
- Population Mitochondria Different-Phenotype (%) [4]: 21%
- Population Mitotic Cells (%) [4]: 100%
- Population Normal (%) [4]: 93%
- Population Tubulin-Different-Phenotype (%) [4]: 13%
- Total Cell Count [4]: 61
- Population Apoptotic (%) [5]: 38%
- Population Fragmented Nuclei (%) [5]: 18%
- Population Healthy Nuclei (%) [5]: 48%
- Population Hoechst High Intensity Objects (%) [5]: 10%
- Population Membrane Permeable-Phenotype (%) [5]: 22%
- Population Mitochondria Different-Phenotype (%) [5]: 2%
- Population Mitotic Cells (%) [5]: 61%
- Population Normal (%) [5]: 89%
- Population Pyknosed Nuclei (%) [5]: 34%
- Population Tubulin-Different-Phenotype (%) [5]: 27%
- Total Cell Count [5]: 112
- Population Apoptotic (%) [6]: 42%
- Population Fragmented Nuclei (%) [6]: 5%
- Population Healthy Nuclei (%) [6]: 86%
- Population Hoechst High Intensity Objects (%) [6]: 4%
- Population Membrane Permeable-Phenotype (%) [6]: 4%
- Population Mitochondria Different-Phenotype (%) [6]: 7%
- Population Mitotic Cells (%) [6]: 57%
- Population Normal (%) [6]: 95%
- Population Pyknosed Nuclei (%) [6]: 8%
- Population Tubulin-Different-Phenotype (%) [6]: 14%
- Total Cell Count [6]: 157
- Population Apoptotic (%) [7]: 69%
- Population Fragmented Nuclei (%) [7]: 55%
- Population Healthy Nuclei (%) [7]: 36%
- Population Hoechst High Intensity Objects (%) [7]: 9%
- Population Membrane Permeable-Phenotype (%) [7]: 12%
- Population Mitochondria Different-Phenotype (%) [7]: 6%
- Population Mitotic Cells (%) [7]: 30%
- Population Normal (%) [7]: 90%
- Population Pyknosed Nuclei (%) [7]: 8%
- Population Tubulin-Different-Phenotype (%) [7]: 9%
- Total Cell Count [7]: 304
- Population Apoptotic (%) [8]: 33%
- Population Fragmented Nuclei (%) [8]: 25%
- Population Healthy Nuclei (%) [8]: 70%
- Population Hoechst High Intensity Objects (%) [8]: 3%
- Population Membrane Permeable-Phenotype (%) [8]: 1%
- Population Mitochondria Different-Phenotype (%) [8]: 16%
- Population Mitotic Cells (%) [8]: 66%
- Population Normal (%) [8]: 96%
- Population Pyknosed Nuclei (%) [8]: 4%
- Population Tubulin-Different-Phenotype (%) [8]: 13%
- Total Cell Count [8]: 83
- Population Apoptotic (%) [9]: 66%
- Population Fragmented Nuclei (%) [9]: 22%
- Population Healthy Nuclei (%) [9]: 58%
- Population Hoechst High Intensity Objects (%) [9]: 18%
- Population Membrane Permeable-Phenotype (%) [9]: 21%
- Population Mitochondria Different-Phenotype (%) [9]: 3%
- Population Mitotic Cells (%) [9]: 33%
- Population Normal (%) [9]: 81%
- Population Pyknosed Nuclei (%) [9]: 18%
- Population Tubulin-Different-Phenotype (%) [9]: 35%
- Total Cell Count [9]: 118
- Population Apoptotic (%) [10]: 0%
- Population Fragmented Nuclei (%) [10]: 27%
- Population Healthy Nuclei (%) [10]: 72%
- Population Hoechst High Intensity Objects (%) [10]: 42%
- Population Membrane Permeable-Phenotype (%) [10]: 17%
- Population Mitochondria Different-Phenotype (%) [10]: 2%
- Population Mitotic Cells (%) [10]: 0%
- Population Normal (%) [10]: 57%
- Population Pyknosed Nuclei (%) [10]: 0%
- Population Tubulin-Different-Phenotype (%) [10]: 37%
- Total Cell Count [10]: 165
- Population Apoptotic (%) [11]: 86%
- Population Fragmented Nuclei (%) [11]: 33%
- Population Healthy Nuclei (%) [11]: 46%
- Population Hoechst High Intensity Objects (%) [11]: 12%
- Population Membrane Permeable-Phenotype (%) [11]: 23%
- Population Mitochondria Different-Phenotype (%) [11]: 0%
- Population Mitotic Cells (%) [11]: 13%
- Population Normal (%) [11]: 87%
- Population Pyknosed Nuclei (%) [11]: 19%
- Population Tubulin-Different-Phenotype (%) [11]: 2%
- Total Cell Count [11]: 351
- Population Apoptotic (%) [12]: 100%
- Population Fragmented Nuclei (%) [12]: 39%
- Population Healthy Nuclei (%) [12]: 59%
- Population Hoechst High Intensity Objects (%) [12]: 14%
- Population Mitochondria Different-Phenotype (%) [12]: 1%
- Population Mitotic Cells (%) [12]: 0%
- Population Normal (%) [12]: 85%
- Population Pyknosed Nuclei (%) [12]: 1%
- Population Tubulin-Different-Phenotype (%) [12]: 49%
- Total Cell Count [12]: 128

Reference: ChEMBL document CHEMBL4689842, “EUbOPEN Chemogenomics Library wave 1” (2021)
